# Paper PMC7938327 (Journal of medicinal chemistry, 2017)
# “Also recorded” adds a separate entry of the source.
# Legend:
# human recombinant ATX [1] = target: T1, human recombinant ATX (Homo sapiens, UniProt Q13822); test: ATX lysophospholipase D activity, FS-3 hydrolysis; type: biochemical; conditions: for ATX inhibitory activity (in words): FS-3 substrate; for mechanism: FS-3 0 to 10 μM, inhibitor 0, 0.5 × IC50 or 2 × IC50, best global fit
# human recombinant ATX [2] = target: T1, human recombinant ATX; test: ATX nucleotide pyrophosphatase activity, pNP-TMP hydrolysis; type: biochemical; conditions: 1 mM pNP-TMP, 4 nM ATX, compound 0 to 1 μM
# Procedure, shortened: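 Human recombinant FLAG-tagged ATX was expressed in Sf9 insect cells and purified on anti-FLAG resin. Absorbance at 405 nm was read every 2 min for 1 h.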
# [3] = In vitro stability in 4T1 cell culture by LC-MS; type: in vitro ADME, mouse; conditions: 40 h of exposure to 4T1 cells
# [4] = system: 4T1-TaxR cancer stem-like cells (mammospheres); test: 4T1-TaxR mammosphere viability with paclitaxel; type: cell-based, mouse
# [5] = system: A2058 human melanoma cells; test: ATX-mediated in vitro invasion assay; type: cell-based; conditions: exogenous LPC and recombinant ATX; for inhibition of A2058 cell invasion, screen at 10 μM: compared with 30; for inhibition of A2058 cell invasion (in words): dose–response
# LPA1 = LPA1 (Homo sapiens, UniProt Q92633); test: LPA-mediated Ca2+ mobilization, LPA1 RH7777 cells; type: cell-based; conditions: LPA1-elicited Ca2+ responses
# Procedure, shortened: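 Rat hepatoma RH7777 cells stably expressing LPA1 were seeded at 5 × 10^4 per well on poly-L-lysine, left overnight, then serum-deprived 4 h in HEPES-Krebs buffer pH 7.4. Cells were loaded 30 min with 4.5 μg/mL Fura-2AM plus 0.45% Pluronic F-127. […] The 340/510 and 380/510 nm ratio was read every 3.42 s for 70 s, normalized to LPA Emax, and fitted by variable-slope regression for IC50.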
# LPA1, sequence (Q92633 whole entry, species assumed): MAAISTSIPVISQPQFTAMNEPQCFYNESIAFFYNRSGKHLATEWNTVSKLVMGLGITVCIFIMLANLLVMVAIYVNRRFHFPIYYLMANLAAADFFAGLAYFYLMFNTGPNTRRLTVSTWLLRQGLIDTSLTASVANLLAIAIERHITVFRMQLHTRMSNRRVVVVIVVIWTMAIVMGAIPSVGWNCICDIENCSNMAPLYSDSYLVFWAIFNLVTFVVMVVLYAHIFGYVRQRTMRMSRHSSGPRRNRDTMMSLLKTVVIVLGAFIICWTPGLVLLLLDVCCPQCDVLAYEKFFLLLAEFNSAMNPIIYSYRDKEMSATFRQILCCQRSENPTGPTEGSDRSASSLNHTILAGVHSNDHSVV
Compound,ATX inhibitory activity (in words) (human recombinant ATX [1]),pNP-TMP inhibition (human recombinant ATX [2]),also measured
O=S(=O)(Nc1cc(S(=O)(=O)N2CCOCC2)c(Cl)cc1Cl)c1cccc(F)c1 [Compound 19],lost their ATX inhibitory activity,none,–
"O=S(=O)(c1cc(C(=S)Nc2cccc(F)c2)c(Cl)cc1Cl)N1CCOCC1 [Compound 12, 2,4-Dichloro-N-(3-fluorophenyl)-5-(morpholinosulfonyl)-benzothioamide]",retained similar inhibitory activity as the amide analogues,none,–
"COC(=O)c1c(F)cc(NC(=O)c2cc(S(=O)(=O)N3CCOCC3)c(Cl)cc2Cl)cc1F [Compound 3i, Methyl 4-(2,4-Dichloro-5-(morpholinosulfonyl)benzamido)-2,6-difluorobenzoate]",–,none,–
"O=C(Nc1cccc(F)c1)c1cc(S(=O)(=O)N2CCOCC2)c(Cl)cc1Cl [Compound 3, 2,4-Dichloro-N-(3-fluorophenyl)-5-(morpholinosulfonyl)-benzamide]",–,none,in vitro stability (in words) [3]: significant stability; mechanism (human recombinant ATX [1]): competitive
"O=S(=O)(c1cc(CNc2cc(F)c(F)c(F)c2)c(Cl)cc1Cl)N1CCOCC1 [Compound 11, N-(2,4-Dichloro-5-(morpholinosulfonyl)benzyl)-3,4,5-trifluoroani-line]",–,none,–
"O=S(=O)(c1cc(CNc2ccc(F)c(F)c2)c(Cl)cc1Cl)N1CCOCC1 [Compound 10, N-(2,4-Dichloro-5-(morpholinosulfonyl)benzyl)-3,4-difluoroani-line]",inactive,none,–
"O=S(=O)(c1cc(-c2nc3cc(F)c(F)cc3[nH]2)c(Cl)cc1Cl)N1CCOCC1 [Compound 8, 4-((2,4-Dichloro-5-(5,6-difluoro-1H-benzo[d]imidazol-2-yl)-phenyl)sulfonyl)-morpholine]",failed to inhibit ATX,none,–
"O=C(Nc1cc(Cl)c(Cl)c(Cl)c1)c1cc(S(=O)(=O)N2CCOCC2)c(Cl)cc1Cl [Compound 3d, 2,4-Dichloro-5-(morpholinosulfonyl)-N-(3,4,5-trichlorophenyl)-benzamide]",poorly active,none,–
"CN1CCN(S(=O)(=O)c2cc(C(=O)Nc3cc(Cl)c(F)c(Cl)c3)c(Cl)cc2Cl)CC1 [Compound 28b, 2,4-Dichloro-N-(3,5-dichloro-4-fluorophenyl)-5-((4-methylpiperazin-1-yl)sulfonyl)benzamide]",–,none,–
"CN1CCN(S(=O)(=O)c2cc(C(=O)Nc3cc(F)c(F)c(F)c3)c(Cl)cc2Cl)CC1 [Compound 28a, 2,4-Dichloro-5-((4-methylpiperazin-1-yl)sulfonyl)-N-(3,4,5-trifluorophenyl)-benzamide]",–,none,–
O=S(=O)(c1cc(N(S(=O)(=O)c2cccc(F)c2)S(=O)(=O)c2cccc(F)c2)c(Cl)cc1Cl)N1CCOCC1 [Compound 20],lost their ATX inhibitory activity,none,–
"O=C(Nc1cc(F)c(F)c(F)c1)c1cc(NN2CCOCC2)c(Cl)cc1Cl [Compound 25, 2,4-Dichloro-5-(morpholinoamino)-N-(3,4,5-trifluorophenyl)-benzamide]",completely lost ATX inhibitory activity,none,–
"CN(C(=O)c1cc(S(=O)(=O)N2CCOCC2)c(Cl)cc1Cl)c1cccc(F)c1 [Compound 9, 2,4-Dichloro-N-(3-fluorophenyl)-N-methyl-5-(morpholinosulfonyl)benzamide]",only very weak potency,none,–
"CCCCCCCCCCCCCCCc1ccc(CP(=O)(O)O)cc1 [compound 30, (4-pentadecylbenzyl)phosphonic acid, reference compound]",–,–,"resensitization of cancer stem-like cells to PT (in words) ([4]; 4T1-TaxR cells): effectively resensitized; further reduction of cell viability compared to PT alone ([4]; 4T1-TaxR mammospheres, PT 100 nM, compound 5 μM, 3 days): 25–30%"
"O=S(=O)(c1cc(-c2nc3cccc(F)c3o2)c(Cl)cc1Cl)N1CCOCC1 [Compound 7, 2-(2,4-Dichloro-5-(morpholinosulfonyl)phenyl)-7-fluorobenzo[d]-oxazole]",failed to inhibit ATX,none,–
"COc1cc(NC(=O)c2cc(S(=O)(=O)N3CCOCC3)c(Cl)cc2Cl)cc(OC)c1OC [Compound 3e, 2,4-Dichloro-5-(morpholinosulfonyl)-N-(3,4,5-trimethoxyphenyl)-benzamide]",poorly active,none,–
"O=C(Nc1cc(F)c(F)c(F)c1Br)c1cc(S(=O)(=O)N2CCOCC2)c(Cl)cc1Cl [Compound 5, N-(2-Bromo-3,4,5-trifluorophenyl)-2,4-dichloro-5-(morpholinosulfonyl)benzamide]",–,none,–
"O=C(Nc1ccc(F)c(F)c1)c1cc(S(=O)(=O)N2CCOCC2)c(Cl)cc1Cl [Compound 3a, 2,4-Dichloro-N-(3,4-difluorophenyl)-5-(morpholinosulfonyl)-benzamide]",–,none,"fold IC50 improvement relative to parent compound 3 (human recombinant ATX [1]; ATX, FS-3): 4 fold; mechanism (human recombinant ATX [1]): competitive; inhibition of A2058 cell invasion, screen at 10 μM [5]: as effective as 30; inhibition of A2058 cell invasion (in words) [5]: inhibit ATX-dependent invasion; also recorded: dose dependently decreased A2058 cell invasion"
"O=S(=O)(c1cc(C(=S)Nc2ccc(F)c(F)c2)c(Cl)cc1Cl)N1CCOCC1 [Compound 13, 2,4-Dichloro-N-(3,4-difluorophenyl)-5-(morpholinosulfonyl)-benzothioamide]",retained similar inhibitory activity as the amide analogues,none,–
"4-(2,4-Dichloro-5-(morpholinosulfonyl)benzamido)-2,6-difluoro-benzoic Acid [Compound 4]",inactive,none,–
"O=S(=O)(c1cc(C(=S)Nc2cc(Cl)c(F)c(Cl)c2)c(Cl)cc1Cl)N1CCOCC1 [Compound 15, 2,4-Dichloro-N-(3,5-dichloro-4-fluorophenyl)-5-(morpholinosulfonyl)-benzothioamide]",retained similar inhibitory activity as the amide analogues,none,–
"N#Cc1c(F)cc(NC(=O)c2cc(S(=O)(=O)N3CCOCC3)c(Cl)cc2Cl)cc1F [Compound 3h, 2,4-Dichloro-N-(4-cyano-3,5-difluorophenyl)-5-(morpholinosulfonyl)benzamide]",–,none,–
"CN1CCN(S(=O)(=O)c2cc(C(=S)Nc3cc(Cl)c(F)c(Cl)c3)c(Cl)cc2Cl)CC1 [Compound 29, 2,4-Dichloro-N-(3,5-dichloro-4-fluorophenyl)-5-((4-methylpipera-zin-1-yl)sulfonyl)-benzothioamide]",–,none,–
"CS(=O)(=O)N(C(=O)c1cc(NN2CCOCC2)c(Cl)cc1Cl)c1cc(F)c(F)c(F)c1 [Compound 26a, 2,4-Dichloro-N-(methylsulfonyl)-5-(morpholinoamino)-N-(3,4,5-trifluorophenyl)-benzamide]",–,none,–
"O=S(=O)(Nc1cccc(F)c1)c1cc(S(=O)(=O)N2CCOCC2)c(Cl)cc1Cl [Compound 22, 2,4-Dichloro-N-(3-fluorophenyl)-5-(morpholinosulfonyl)-benzenesulfonamide]",lost their ATX inhibitory activity,none,–
"O=S(=O)(c1cc(C(=S)Nc2cc(F)c(F)c(F)c2)c(Cl)cc1Cl)N1CCOCC1 [Compound 14, 2,4-Dichloro-5-(morpholinosulfonyl)-N-(3,4,5-trifluorophenyl)-benzothioamide]",retained similar inhibitory activity as the amide analogues,none,"in vitro stability (in words) [3]: significant stability; fold IC50 improvement relative to parent compound 3 (human recombinant ATX [1]; ATX, FS-3): 3 fold; mechanism (human recombinant ATX [1]): competitive; inhibition of A2058 cell invasion, screen at 10 μM [5]: as effective as 30; inhibition of A2058 cell invasion (in words) [5]: inhibit ATX-dependent invasion; also recorded: dose dependently decreased A2058 cell invasion"
"O=C(Nc1c(F)c(F)c(F)c(F)c1F)c1cc(S(=O)(=O)N2CCOCC2)c(Cl)cc1Cl [Compound 3c, 2,4-Dichloro-5-(morpholinosulfonyl)-N-(perfluorophenyl)-benzamide]",poorly active,none,–
"O=S(=O)(Nc1cc(F)c(F)c(F)c1)c1cc(S(=O)(=O)N2CCOCC2)c(Cl)cc1Cl [Compound 23, 2,4-Dichloro-5-(morpholinosulfonyl)-N-(3,4,5-trifluorophenyl)-benzenesulfonamide]",lost their ATX inhibitory activity,none,–
"O=C(Nc1cc(Cl)c(F)c(Cl)c1)c1cc(S(=O)(=O)N2CCOCC2)c(Cl)cc1Cl [Compound 3g, 2,4-Dichloro-N-(3,5-dichloro-4-fluorophenyl)-5-(morpholinosulfonyl)benzamide]",–,none,"fold higher potency of 3g over 3f (human recombinant ATX [1]; ATX, FS-3): 2 fold; mechanism (human recombinant ATX [1]): competitive; antagonist activity at LPA1 (in words) (LPA1): exhibited antagonist activity; also recorded: effective in antagonizing LPA1-elicited Ca^2+ responses"
